Data taken from ChEMBL document CHEMBL1275436, “Trypanocidal and leishmanicidal activities of sesquiterpene lactones from Ambrosia tenuifolia Sprengel (Asteraceae)” (Antimicrob Agents Chemother, 2008).
Converted amounts (≈) assume the structure as drawn. The source made the active and inactive calls. No cut-off for these calls is given here.

Assays:
Trypanosoma cruzi [1] = assay: Antitrypanosomal activity against Trypanosoma cruzi epimastigotes after 72 hrs by [3H]thymidine uptake assay; type: functional, organism-based
Procedure, shortened: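 Epimastigotes were seeded at 1.5 x 10^6/ml in triplicate with compound up to 100 µg/ml for 72 or 120 h, with [3H]thymidine pulsed for the final 16 h. Inhibition % = 100 − (cpm treated/cpm untreated × 100). Benznidazole (5 to 20 µM) was the positive control. Results are means ± SEM.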

Leishmania mexicana = assay: Antileishmanial activity against Leishmania mexicana MNYC/BZ/62/M promastigotes after 120 hrs by [3H]thymidine uptake assay; type: functional, organism-based
Procedure, shortened: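 Promastigotes were seeded at 1.5 x 10^6/ml in triplicate and exposed to 0.01 to 100 µg/ml compound for 72 or 120 h. [3H]thymidine was added for the last 16 h. Percent inhibition = 100 − (cpm treated/cpm untreated × 100). Amphotericin B (0.27–1.6 µM) was the positive control.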

[2] = Cytotoxicity against BALB/c mouse T cell after 24 hrs by trypan blue exclusion method; type: cell-based; details: T cells
Procedure, shortened: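 BALB/c mouse T lymphocytes at 2 x 10^6/ml were exposed to 0.1, 1, 10 and 50 µg/ml compound for 24 h. Viability was scored by trypan blue exclusion. Results are means ± SEM of three experiments done in duplicate.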

[3] = Selectivity index, ratio of CC50 for mouse T cells to IC50 for Trypanosoma cruzi trypomastigotes; type: functional, T-cell
Procedure, shortened: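 SI = 50% cytotoxic concentration on murine T lymphocytes (24 h, trypan blue exclusion) divided by IC50 against bloodstream trypomastigotes (24 h, Neubauer count of live parasites).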

Trypanosoma cruzi [4] = assay: Antitrypanosomal activity against Trypanosoma cruzi trypomastigotes infected in C3H/HeN mouse assessed as reduction in parasitemia at 1 mg/kg/day, ip treated from day 5 to 10 postinfection measured during acute phase of infection relative to control; type: functional; details: route intraperitoneal
Procedure, shortened: (§1)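 Male C3H/HeN mice (6–8 weeks, groups of five) were infected ip with 5 x 10^3 bloodstream trypomastigotes, with parasitemia confirmed on day 5 by microhematocrit. Dosing was 1 mg/kg/day ip in 0.1 M PBS pH 7.2 on days 5–10; vehicle served as negative control. Tail blood (5 µl, lysed 1:5 in NH4Cl/Tris) was counted by Neubauer chamber every 2 days. Deaths were recorded daily. Three independent experiments were run.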

Trypanosoma cruzi [5] = assay: Antitrypanosomal activity against Trypanosoma cruzi trypomastigotes infected in C3H/HeN mouse assessed as decrease in parasitemia at 1 mg/kg/day, ip treated from day 5 to 10 postinfection measured on day 16; type: functional, organism-based; procedure, shortened: as §1
Trypanosoma cruzi [6] = assay: Antitrypanosomal activity against Trypanosoma cruzi trypomastigotes infected in C3H/HeN mouse assessed survival rate at 1 mg/kg/day, ip treated from day 5 to 10 postinfection measured on 100th day postinfection; type: functional; details: route intraperitoneal
Procedure, shortened: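 Male inbred C3H/HeN mice, 6 to 8 weeks old, 27.2 ± 0.9 g, in groups of five, infected ip with 5 x 10^3 bloodstream trypomastigotes. Circulating parasites confirmed on day 5 by microhematocrit. Dosed ip daily, 1 mg/kg/day, on days 5 to 10 postinfection, in 0.1 M PBS pH 7.2; vehicle alone as negative control. Deaths recorded daily; three independent experiments.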

Trypanosoma cruzi [7] = assay: Antitrypanosomal activity against Trypanosoma cruzi trypomastigotes after 24 hrs by counting remaining live parasites in a Neubauer chamber

Structure (SMILES)	IC50 (Trypanosoma cruzi [1]) [µg/mL]	IC50 (Leishmania mexicana) [µg/mL]	CC50 at 24 h [2] [µg/mL]	Selectivity Index [3]	fold change (FC) (Trypanosoma cruzi [4])	inhibition (Trypanosoma cruzi [5])	Activity (Trypanosoma cruzi [6]) [%]	IC50 (Trypanosoma cruzi [7]) [µg/mL]
C=C1C(=O)O[C@@H]2[C@H]1CC[C@H](C)[C@]1(CCC(=O)O1)[C@@]2(C)O [PSILOSTACHYIN A]	1.22 (≈ 4.35 µM)	0.12 (≈ 0.428 µM)	25.7 (≈ 91.7 µM)	33.8	1.5	Active	100	0.76 (≈ 2.71 µM)
C=C1C(=O)O[C@@H]2C[C@H](C)[C@]3(O)CCC(=O)[C@@]3(C)C[C@H]12 [PERUVIN]	1.65 (≈ 6.24 µM)	0.39 (≈ 1.48 µM)	35 (≈ 132 µM)	0.7	–	–	–	52.8 (≈ 200 µM)
